Reference: ChEMBL document CHEMBL4765243, “Discovery of Novel Bromophenol-Thiosemicarbazone Hybrids as Potent Selective Inhibitors of Poly(ADP-ribose) Polymerase-1 (PARP-1) for Use in Cancer” (J Med Chem, 2019)
The source made the active and inactive calls. The rule behind the calls is not given here.

Legend:
[1] = test system: SK-OV-3; experiment: Antitumor activity against human SKOV3 cells xenografted in Balb/c nude mouse assessed as increase in gamma-H2AX protein expression in tumor at 25 to 50 mg/kg, po for 21 days by western blot analysis; format: functional, organism-based; conditions: dose 25-50 mg/kg, time 21.0 day
Method in brief: (§1)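 SK-OV-3 xenografts in female BALB/c nude mice were dosed orally at 25 or 50 mg/kg in 0.5% CMC-Na for 21 days. Tumours were then snap-frozen in liquid nitrogen or fixed in 10% neutral-buffered formalin. Analysis used western blotting, H&E and immunohistochemistry on paraffin sections (Ki67, γ-H2AX).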

[2] = test system: L02; experiment: Cytotoxicity against human HL7702 cells assessed as cell growth inhibition incubated for 48 hrs by MTT assay; format: cell-based; conditions: L02, 48 h
Method in brief: (§2)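 Cells seeded in 96-well plates and exposed to compounds for 48 h; viability read by MTT. Each experiment repeated three times. SK-OV-3 grown in McCOY's 5A, Bel-7402 and HL-7702 in RPMI-1640, HepG2 in DMEM, Caco-2 in MEM.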

[3] = test system: SK-OV-3; experiment: Induction of cell cycle arrest in human SKOV3 cells assessed as reduction in CDK1 expression at 2.5 to 10 uM incubated for 48 hrs by western blot analysis; format: functional, cell-based; conditions: dose 2.5-10 µM
[4] = test system: SK-OV-3; experiment: Induction of autophagy in human SKOV3 cells assessed as increase in formation of autophagosomes at 10 uM incubated for 48 hrs by TEM analysis; format: functional, cell-based
Method in brief: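 SK-OV-3 cells exposed to 10 µM for 48 h, then fixed, dehydrated and resin-embedded. 200 nm sections on formvar grids, counterstained with uranyl acetate and lead citrate, imaged by transmission electron microscopy.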

[5] = MRT in Sprague-Dawley rat at 2 mg/kg, iv by LC/MS/MS analysis; format: ADME, organism-based; conditions: in vivo
Method in brief: (§3)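 Male Sprague-Dawley rats, 4 per group, dosed once orally at 10 mg/kg or intravenously at 2 mg/kg. Blood taken from the saphenous vein for plasma. Drug levels measured by LC-MS-MS, with parameters derived by noncompartmental analysis.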

[6] = Toxicity in Balb/c nude mouse xenografted with human SKOV3 cells assessed as change in body weight at 25 mg/kg, po for 21 days and measured every third day; format: organism-based; conditions: in vivo, 504 h, time 21 day
Method in brief: (§4)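 Female BALB/c nu/nu mice, 6-8 weeks old, kept under SPF conditions. Each received 5×10^6 SK-OV-3 cells s.c. At 80–120 mm3 tumour volume, mice were split into four groups (n=6). […] Caliper measurement every three days; volume = X × (Y2/2).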

[7] = test system: Bel-7402; experiment: Antiproliferative activity against human Bel-7402 cells assessed as cell growth inhibition incubated for 48 hrs by MTT assay; format: functional, cell-based; conditions: Bel-7402, 48 h; method in brief: as §2
[8] = Subacute toxicity in SPF Kunming mouse assessed as change in heart at 1000 mg/kg, po administered for 14 days by H and E staining based microscopic analysis; format: organism-based; conditions: in vivo, 336 h, time 14 day
Method in brief: (§5)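 Twenty SPF Kunming mice (18 - 22 g), half male and half female, randomised into 2 groups of 5 males + 5 females. Treated group dosed orally at 1000 mg/kg once daily for 14 days. Death, clinical signs and body weight monitored. After 14 days: isoflurane anaesthesia, decapitation, tissues collected for H&E histology.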

[9] = Acute toxicity in SPF Kunming mouse assessed as abnormality at 100 to 1000 mg/kg, po administered as single dose and measured upto 14 days post drug administration; format: organism-based; conditions: in vivo, 336 h, dose 100-1000 mg/kg, time <=14 day
Method in brief: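 Single oral dose groups at 0 (physiological saline blank, equal volume), 100, 500 and 1000 mg/kg. Mice housed with free access to water and food in stainless cages, 25 ± 1 °C, 12-h light/dark cycle. Survival, body weight and abnormalities recorded up to 14 days post-treatment.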

[10] = test system: SK-OV-3; experiment: Induction of apoptosis in human SKOV3 cells assessed as increase in caspase-3 expression at 2.5 to 10 uM incubated for 48 hrs by western blot analysis; format: functional, cell-based; conditions: dose 2.5-10 µM
[11] = target: T1, Poly [ADP-ribose] polymerase 1 (Homo sapiens, UniProt P09874); experiment: Inhibition of PARP-1 in human SKOV3 cells assessed as increase in gammaH2AX expression level at 2.5 to 10 uM incubated for incubated for 48 hrs by western blot analysis; format: cell-based; conditions: SK-OV-3, dose 2.5-10 µM
T1 sequence (P09874 whole entry): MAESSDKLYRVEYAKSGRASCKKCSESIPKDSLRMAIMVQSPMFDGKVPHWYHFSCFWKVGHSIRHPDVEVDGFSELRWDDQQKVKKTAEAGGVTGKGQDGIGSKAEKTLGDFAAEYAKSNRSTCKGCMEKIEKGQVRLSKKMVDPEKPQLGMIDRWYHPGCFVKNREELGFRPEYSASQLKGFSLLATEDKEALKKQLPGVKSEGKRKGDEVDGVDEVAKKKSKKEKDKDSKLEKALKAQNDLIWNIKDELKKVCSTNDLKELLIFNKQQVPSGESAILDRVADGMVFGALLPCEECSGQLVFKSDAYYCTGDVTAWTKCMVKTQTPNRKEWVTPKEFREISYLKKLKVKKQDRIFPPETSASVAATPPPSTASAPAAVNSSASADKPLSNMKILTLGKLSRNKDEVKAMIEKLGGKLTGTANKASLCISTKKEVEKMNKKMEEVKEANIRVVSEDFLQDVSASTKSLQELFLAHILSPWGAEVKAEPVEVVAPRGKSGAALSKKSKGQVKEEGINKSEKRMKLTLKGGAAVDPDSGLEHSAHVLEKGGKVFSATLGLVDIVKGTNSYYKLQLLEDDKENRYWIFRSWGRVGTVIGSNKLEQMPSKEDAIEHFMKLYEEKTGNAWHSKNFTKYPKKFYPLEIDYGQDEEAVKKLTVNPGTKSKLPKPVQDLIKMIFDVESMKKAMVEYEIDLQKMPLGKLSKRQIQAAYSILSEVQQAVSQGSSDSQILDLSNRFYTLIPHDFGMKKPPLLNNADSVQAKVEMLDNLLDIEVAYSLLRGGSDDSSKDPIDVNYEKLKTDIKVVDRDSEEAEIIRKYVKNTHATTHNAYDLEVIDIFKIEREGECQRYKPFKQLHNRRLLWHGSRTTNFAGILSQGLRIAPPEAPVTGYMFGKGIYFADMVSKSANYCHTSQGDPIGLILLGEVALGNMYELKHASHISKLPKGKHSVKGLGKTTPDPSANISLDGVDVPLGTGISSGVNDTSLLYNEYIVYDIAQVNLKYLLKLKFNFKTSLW
Method in brief: (§6)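 SK-OV-3 cells were grown in McCOY's 5A, seeded in 6-well plates and treated for 48 h. Lysate proteins were separated by 8-15 % SDS-PAGE and transferred to PVDF membranes. Membranes were blocked in 5 % nonfat milk, probed with primary antibody overnight at 4 °C and with HRP secondary antibody for 1 h at room temperature, then detected by enhanced chemiluminescence. Images are representative of 3 independent experiments.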

[12] = Cmax in Sprague-Dawley rat at 2 mg/kg, iv by LC/MS/MS analysis; format: ADME, organism-based; parameters: route intravenous, dose 2 mg/kg; conditions: in vivo; method in brief: as §3
[13] = test system: SK-OV-3; experiment: Antiproliferative activity against human SK-OV-3 cells assessed as cell growth inhibition at 20 uM incubated for 48 hrs by MTT assay relative to control; format: functional
[14] = Toxicity in Balb/c nude mouse xenografted with human SKOV3 cells assessed as histological changes in kidney at 25 to 50 mg/kg, po for 21 days by H and E staining based microscopic analysis; format: organism-based; conditions: in vivo, 504 h, dose 25-50 mg/kg, time 21 day; method in brief: as §1
[15] = Subacute toxicity in SPF Kunming mouse assessed as clinical changes at 1000 mg/kg, po administered for 14 days and measured on day 14; format: organism-based; conditions: in vivo, 336 h, time 14 day; method in brief: as §5
[16] = Subacute toxicity in SPF Kunming mouse assessed as induction of death at 1000 mg/kg, po administered for 14 days and measured on day 14; format: organism-based; conditions: in vivo, 336 h, time 14 day; method in brief: as §5
[17] = Subacute toxicity in SPF Kunming mouse assessed as change in body weight at 1000 mg/kg, po administered for 14 days and measured on day 14; format: organism-based; conditions: in vivo, 336 h, time 14 day; method in brief: as §5
[18] = target: T1, Poly [ADP-ribose] polymerase 1; experiment: Inhibition of PARP-1 in human SKOV3 cells assessed as decrease in MCM5 protein expression level at 2.5 to 10 uM incubated for 48 hrs by western blot analysis; format: cell-based; conditions: SK-OV-3, dose 2.5-10 µM; method in brief: as §6
[19] = target: T1, Poly [ADP-ribose] polymerase 1; experiment: Inhibition of PARP-1 in human SKOV3 cells assessed as decrease in MCM2 protein expression level at 2.5 to 10 uM incubated for 48 hrs by western blot analysis; format: cell-based; conditions: SK-OV-3, dose 2.5-10 µM; method in brief: as §6
[20] = test system: SK-OV-3; experiment: Antitumor activity against human SKOV3 cells xenografted in Balb/c nude mouse assessed as tumor growth inhibition administered orally for 21 days and measured every third day; format: functional, cell-based; conditions: dose 25-50 mg/kg, time 21.0 day; method in brief: as §4
[21] = test system: Bel-7402; experiment: Antiproliferative activity against human Bel-7402 cells assessed as cell growth inhibition at 20 uM incubated for 48 hrs by MTT assay relative to control; format: functional
[22] = target: T1, Poly [ADP-ribose] polymerase 1; experiment: Inhibition of PARP-1 in human SKOV3 cells assessed as decrease in MCM4 protein expression level at 2.5 to 10 uM incubated for 48 hrs by western blot analysis; format: cell-based; conditions: SK-OV-3, dose 2.5-10 µM; method in brief: as §6
[23] = test system: Caco-2; experiment: Antiproliferative activity against human Caco-2 cells assessed as cell growth inhibition incubated for 48 hrs by MTT assay; format: functional, cell-based; conditions: Caco-2, 48 h; method in brief: as §2
[24] = Volume of distribution at steady state in Sprague-Dawley rat at 2 mg/kg, iv by LC/MS/MS analysis; format: ADME, organism-based; conditions: in vivo, read-out: Vdss; method in brief: as §3

**Q.** Which results are given for COc1cc(/C=N/NC(N)=S)c(Br)c(Br)c1OC?
**A.** Activity [1]: Active; IC50 [2]: 13.3 µM; Activity [3]: Active; Activity [4]: Active; MRT [5]: 1.14 h; Activity [6]: Non-Toxic; IC50 [7]: 5.45 µM; Activity [8]: Non-Toxic; Activity [9]: Non-Toxic; Activity [10]: Active; inhibition [11]: Active; Cmax [12]: 1250 nM; inhibition at 20 µM [13]: 100%; Activity [14]: Non-Toxic; Activity [15]: Non-Toxic; Activity [16]: Non-Toxic; Activity [17]: Non-Toxic; inhibition [18]: Active; inhibition [19]: Active; inhibition [20]: Dose-dependent effect; inhibition at 20 µM [21]: 63.5%; inhibition [22]: Active; IC50 [23]: 20.5 µM; Vd [24]: 6.1 L/kg
